This is a sample that favours compounds with a hit; in the whole collection about 4.6% have one here.
OX1R antag-1: human HCRTR1 antagonism; O43613; CHO/OX1R cells, Fluo-8 calcium fluorescence, orexin A; inhibition, % at 5 µM; 330,000 tested, 0.43% active; AID 434989;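 active = inhibition above its plate's threshold, mean inhibition of all tested compounds on the plate plus 3 SD, cut at about 37% in these data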;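 note: 0% = orexin A challenge wells and 100% = SB-334867-A antagonist wells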
Target sequence (O43613 whole entry, looked up): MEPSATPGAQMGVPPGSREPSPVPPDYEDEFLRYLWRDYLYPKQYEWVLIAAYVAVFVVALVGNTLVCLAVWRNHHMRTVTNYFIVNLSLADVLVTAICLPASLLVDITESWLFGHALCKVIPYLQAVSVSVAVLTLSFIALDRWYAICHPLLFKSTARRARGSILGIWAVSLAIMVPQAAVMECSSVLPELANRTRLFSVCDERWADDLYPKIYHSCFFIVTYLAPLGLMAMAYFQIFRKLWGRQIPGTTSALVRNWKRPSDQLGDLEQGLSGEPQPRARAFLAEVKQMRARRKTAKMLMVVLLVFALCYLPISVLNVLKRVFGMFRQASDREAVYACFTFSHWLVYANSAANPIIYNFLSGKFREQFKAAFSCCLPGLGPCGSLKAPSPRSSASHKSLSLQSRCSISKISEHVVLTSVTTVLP
OX1R antag-2: OX1R (human) antagonism | OX1R-expressing cells, FRET antagonist read-out | inhibition, % at 6.6 µM | 330,000 tested, 1.8% active; in the data active = inhibition mostly above about 38%, no sharp cut-off; inactive = mostly below about 40%;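 note: 0% = agonist challenge alone and 100% = reference antagonist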
GPR7 antagonist: blocks human GPR7 receptor signaling; inhibition, % at 4.4 µM; GPR7-expressing cells, fluorescence antagonist assay; AID 1861; 290,000 tested, 1.1% active; in the data active = inhibition above about 16%, passing the limit was not always enough;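 note: cells stimulated with the agonist NPW; 0% = agonist with vehicle and 100% = vehicle without agonist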
TAAR1 antag: human TAAR1 antagonism; CHO RD-HGA16 TAAR1, Fluo-8 calcium fluorescence, antagonist; Q96RJ0; 360,000 tested, 1.5% active; inhibition, % at 3 µM;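 active = inhibition above a per-plate cutoff, the mean inhibition of test compounds on that plate plus 3 SD, cut at about 49% in these data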;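 note: 0% = DMSO plus EC80 beta-PEA response and 100% = DMSO alone without agonist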
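Assay system: CHO-derived RD-HGA16 cells stably expressing human TAAR1 plus Gα16. Timing: 140 s kinetic read after compound, 140 s after agonist. Technique: kinetic Fluo-8 calcium fluorescence measurement. Measure: % inhibition of agonist calcium response.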
TAAR1 ag: human TAAR1 agonism; Q96RJ0; CHO RD-HGA16 TAAR1, Fluo-8 calcium fluorescence; vehicle wells 0%, saturating PEA agonist 100%; activation, % at 3 µM; 360,000 tested, 0.99% active; AID 624467;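 active = activation above the mean activation of all test compounds in the run plus 3 SD, cut at about 38% in these data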
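Benchmarks: low control DMSO, high control PEA (EC100); System: CHO RD-HGA16 cells carrying human TAAR1 plus Gα16; Detection: Fluo-8 fluorescence, 5 s baseline then 140 s kinetic read; Schedule: 17-24 h plating, Fluo-8 75 min 37 °C, 30 min RT; Read-out basis: % activation from peak over basal fluorescence ratio, DMSO-to-PEA scaled.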
CHO parental Ca: counter-screen for OX1R antagonists: effect in parental CHO cells; parental CHO-K1, ATP-induced calcium, Fluo-8 fluorescence; inhibition, % at 5.6 µM; 330,000 tested, 0.63% active; AID 463079;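 active = inhibition above that plate's mean sample inhibition plus 3 SD, cut at about 26% in these data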;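 note: 0% = ATP-challenged DMSO wells and 100% = DMSO wells without ATP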
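Measured by: calcium-sensitive Fluo-8 fluorescence / Test system: CHO parental line / Controls: ATP-challenged DMSO wells low, unchallenged DMSO wells high / Measure: % inhibition / Compound: single nominal dose of 5.6 µM per compound / Replicates: single well per compound, no replicates / Reagent: ATP as calcium-mobilizing challenge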
* = called active by the depositor; . = no result given; ! = repeats disagree.

SMILES | OX1R antag-1 | OX1R antag-2 | GPR7 antagonist | TAAR1 antag | TAAR1 ag | CHO parental Ca
COc1cccc(/C=N/NC(=O)c2ccc3nc[nH]c3c2)c1O | 4 | 21 | -1 | -10 | -1 | -5
CC(=O)Oc1ccc(/C(C)=N/N2CCN(Cc3ccc(C)cc3)CC2)cc1 | -20 | 5 | -16 | -7 | 4 | 0
Cc1cc(C)c(OCC(=O)Nc2cccc(NC(=O)c3ccco3)c2)c(Br)c1 | 28 | 64* | -11 | 52* | 7 | 32*
CC(C)NC(=O)c1cnc(N2CCN(c3ccccn3)CC2)c2ccccc12 | -26 | 1 | -7 | 31 | 15 | -8
O=C(Nc1ccccc1)Nc1cc([N+](=O)[O-])ccc1F | -1 | 16 | 5 | 3 | 41* | -5
COc1ccc2cc(C(=O)C3CCCN(Cc4cnc(N5CCOCC5)s4)C3)ccc2c1 (centres undefined) | -22 | 34 | -3 | 7 | 40* | -12
O=C(NCc1ccc(F)cc1)c1cccc2c1C(=O)c1ccc(Cl)cc1S2(=O)=O | . | . | . | 0 | 9 | .
O=c1c2cc(Br)ccc2nc(-c2cccc(C(F)(F)F)c2)n1O | 20 | 39 | -6 | -9 | 46* | 28
O=C(Nc1nccs1)c1cn(-c2ccccc2)nc1-c1ccncc1 | -50 | 12 | -8 | 39 | 38* | -32
C=CCN(CC=C)S(=O)(=O)c1ccc(NC(=O)COc2ccccc2OC)cc1 | 6 | 20 | 7 | 36 | 8 | 38*
CCCCOc1ccc(S(=O)(=O)N2CCCCC2)cc1 | -21 | 4 | 12 | 6 | 3 | 42*
O=C(CN1C(=O)NC2(CCCCCC2)C1=O)Nc1ccc(OC(F)(F)F)cc1 | . | . | . | -15 | -2 | .
O=C(OCc1nnc(-c2ccc([N+](=O)[O-])cc2)o1)C1CC(=O)N(CCc2ccccc2)C1 (centres undefined) | -10 | 60* | . | 4 | -4 | -2
COc1ccc(NC(=S)N(CCCN2CCCC2)Cc2cccn2Cc2ccc(Cl)cc2)cc1Cl | -4 | 11 | 19* | 36 | 40* | 5
Clc1cccc(Cl)c1/C=C/c1nc2ccccc2[nH]1 | -20 | 50* | -14 | . | . | -26
O=C(NC1CCN(Cc2ccccc2)CC1)C(NS(=O)(=O)c1cccc2nsnc12)c1ccccc1 (centres undefined) | -36 | 77 | -8 | 1 | 2 | -23
C=CC[n+]1c(/C=C2\C=Cc3cc(C)ccc3N2CC)ccc2ccccc21 | 69* | 114* | 35* | 37 | 14 | 56*
O=C(c1ccccc1)N(Cc1cccnc1)C1(C(=O)Nc2ccccc2)CCCCC1 | -18 | 1 | 6 | -5 | 2 | -17
O=C(CN1CCN(S(=O)(=O)N2CCCCC2)CC1)Nc1ccc(Cl)c(Cl)c1 | -5 | 21 | 1 | 20 | 10 | 32*
Cc1cc(NC(=O)COC(=O)c2cc(S(=O)(=O)N(C)C)ccc2Cl)no1 | -44 | 4 | . | -13 | 10 | -24
CCOc1ncccc1C(=O)Nc1cc2c(cc1Br)OCCO2 | 22 | 40* | . | -21 | 7 | -30
N/C(=N\O)c1ccc([N+](=O)[O-])s1 | -8 | 47* | -6 | 1 | 5 | -2
Fc1cccc(Cl)c1-c1nnc2ccc(C(F)(F)F)cn12 | 10 | 18 | -9 | 10 | 6 | -5
O=C(COC(=O)COc1ccccc1Cc1ccccc1)Nc1cccnc1Cl | -17 | 4 | -5 | 0 | -1 | -16
COc1cc(CC(NC(C)=O)C(=O)NC2CCN(C(=O)Nc3ccc(C)cc3)CC2)cc(OC)c1 (centres undefined) | -15 | 9 | -3 | 15 | 0 | -15
SMILES | OX1R antag-1 | OX1R antag-2 | GPR7 antagonist | TAAR1 antag | TAAR1 ag | CHO parental Ca
NC(=O)CSc1nc2ccccc2c(=O)n1Cc1ccco1 | -14 | 21 | -11 | -4 | 2 | -11
CCOc1cccc(/C=C/c2ccc3cccc(O)c3n2)c1OC | 28 | 9 | 8 | 37 | 2 | 48*
Cc1cc(CN2C(=O)c3ccccc3C2=O)on1 | -9 | 4 | -20 | -4 | 13 | -13
Cc1c(/C=N/NC(=O)c2sc3ccccc3c2Cl)cnn1C | -19 | 48* | -3 | 13 | 7 | -13
Cc1ccnc(SCC(=O)Nc2sc3c(c2C#N)CCCC3)n1 | 74* | 80* | 15 | 30 | 14 | 69*
O=C1c2cccc3cccc(c23)C(=O)N1CCc1ccccc1 | -48 | 20 | -14 | 4 | 9 | -31
COCC1CCN(C(=O)c2oc3c(F)cccc3c2C)C1 (centres undefined) | -17 | 12 | 0 | -30 | -1 | -12

Screening data from PubChem.
